The text below walks through data of ChEMBL document CHEMBL1629456, “ApoA-I mimetic peptides promote pre-β HDL formation in vivo causing remodeling of HDL and triglyceride accumulation at higher dose” (Bioorg Med Chem, 2010).

Active and inactive are the calls of the source. The calls are words filed in the database; no cut-off is given here. Where a SMILES comes first, the peptide text is derived from it. [ ]: non-standard residue; d: D form. Ala(5-hexenyl) = C=CCCCCC[C@H](N)C(=O)O

As usually defined, the EC50 is the concentration giving half of the maximal effect. A lower EC50 goes with higher potency in that assay. Usually IC50 stands for the concentration that inhibits the measured activity by half.

Series [1] relates to Mus musculus. Description: Increase in VLDL cholesterol level in C57/BL6 mouse at 30 mg/kg, sc by FPLC. It counts as functional, organism-based. More on the design: dose 30 mg/kg. The conditions noted are these: C57Bl/6. The gist of the method:
(§1)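 Male C57Bl/6 mice (≥12 weeks, chow-fed) dosed subcutaneously with peptide in vehicle (50 mM mannitol in PBS); serum collected by cardiac puncture at time points post-dose. Serum was pooled (three animals per pool), given protease and lipase inhibitors, filtered, and fractionated by Superose 6 FPLC in PBS pH 7.4 with 1 mM EDTA at 0.2 ml/min. Cholesterol and triglyceride in fractions were measured by enzymatic colorimetry.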

The test system of series [2] is Mus musculus. The series is described as follows: Induction of pre-beta HDL formation in apoe deficient mouse assessed as increase in circulating pre-beta HDL at 60 mg/kg, sc after 2 hrs by FPLC. More on the design: dose 60 mg/kg. It counts as functional, organism-based. The conditions noted are these: TDE = time-dependent effect.
The test system of series [3] is Mus musculus. Description: Effect on triglyceride level in C57/BL6 mouse at 60 mg/kg, sc after 1 hr. The conditions noted are these: C57Bl/6. More on the design: dose 60 mg/kg. It counts as functional, organism-based. Summed up: (§2)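 Male C57Bl/6 mice (≥12 weeks, chow-fed) given peptide subcutaneously in 50 mM mannitol/PBS vehicle. Serum was collected by cardiac puncture at 1 or 3 h, clotted 1 h at room temperature and spun at 10,000g. Serum triglyceride was measured by enzymatic colorimetric assay, with 3–5 animals per dose and time point.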

Series [4] has as its system Mus musculus. Description: Increase in VLDL cholesterol level in C57/BL6 mouse at 100 mg/kg, sc by FPLC. The note with it: C57Bl/6. It counts as functional, organism-based. More on the design: dose 100 mg/kg. The gist of the method: as §1
For series [5], the system named is Mus musculus. Description: Effect on triglyceride level in C57/BL6 mouse at 20 mg/kg, sc after 1 hr. It counts as functional, organism-based. More on the design: dose 20 mg/kg. The conditions noted are these: C57Bl/6. Summed up:
as §2

Series [6] is filed under the species Mus musculus. Description: Induction of pre-beta HDL formation in C57/BL6 mouse plasma at 0.25 mg/ml after 2 hrs by FPLC. It counts as functional. The note with it: C57Bl/6. Summed up:
(§3)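 Peptide was added to C57Bl/6 mouse plasma (final 0.25 mg/ml) or human plasma (final 0.5 mg/ml) and incubated at 37 °C. Lipoproteins were fractionated by Superose 6 FPLC in PBS pH 7.4 with 1 mM EDTA. Cholesterol was measured by enzymatic colorimetry and peptide by LC–MS against an internal standard.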

The test system of series [7] is Mus musculus. Description: Decrease in HDL cholesterol level in C57/BL6 mouse at 100 mg/kg, sc after 24 hrs by FPLC. It counts as functional, organism-based. More on the design: dose 100 mg/kg. The conditions noted are these: C57Bl/6. The gist of the method: as §1
The subject of series [8] is Mus musculus. The series is described as follows: Increase in VLDL triglyceride level in C57/BL6 mouse at 100 mg/kg, sc by FPLC. It counts as functional, organism-based. More on the design: dose 100 mg/kg. The conditions noted are these: C57Bl/6. Summed up:
as §1

A short description of series [9]: Plasma concentration in C57/BL6 mouse at 60 mg/kg, sc after 3 hrs. It counts as ADME, organism-based, C57Bl/6. More on the design: dose 60 mg/kg, route subcutaneous. The gist of the method: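 Male C57Bl/6 mice were dosed subcutaneously with peptide in 50 mM mannitol/PBS. Serum was taken by cardiac puncture, and peptide was measured by LC–MS/MS after acetonitrile protein precipitation.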

Series [10] deals with Phospholipid-transporting ATPase ABCA1 (Mus musculus, UniProt P41233). Description: Induction of ABCA1-mediated [3H]cholesterol efflux in mouse RAW 264.7 macrophages after 24 hrs.
The test system of series [11] is Mus musculus. The series is described as follows: Decrease in HDL cholesterol level in C57/BL6 mouse at 30 mg/kg, sc after 24 hrs by FPLC. More on the design: dose 30 mg/kg. It counts as functional, organism-based. The note with it: C57Bl/6. Summed up: as §1
For series [12], the system named is Mus musculus. Description: Effect on triglyceride level in C57/BL6 mouse at 20 mg/kg, sc after 3 hrs. It counts as functional, organism-based. More on the design: dose 20 mg/kg. The note with it: C57Bl/6. Summed up:
as §2

Series [13] has as its system Mus musculus. The series is described as follows: Induction of hypertriglyceridemia in C57/BL6 mouse at 100 mg/kg, sc by FPLC. It counts as functional, organism-based. More on the design: dose 100 mg/kg. The conditions noted are these: C57Bl/6. The gist of the method: as §1
For series [14], the system named is Mus musculus. Description: Effect on TG content in HDL in C57/BL6 mouse at 30 mg/kg, sc after 24 hrs by FPLC. It counts as functional, organism-based. More on the design: dose 30 mg/kg. The conditions noted are these: C57Bl/6. Summed up:
as §1

The subject of series [15] is Mus musculus. The series is described as follows: Increase in VLDL triglyceride level in C57/BL6 mouse at 30 mg/kg, sc by FPLC. It counts as functional, organism-based. More on the design: dose 30 mg/kg. The note with it: C57Bl/6. The gist of the method:
as §1

Series [16] concerns Plasma. Description: Induction of pre-beta HDL formation in human plasma at 0.5 mg/ml after 2 hrs by FPLC. It counts as functional, cell-free. The gist of the method: as §3
The test system of series [17] is Mus musculus. The series is described as follows: Induction of hypertriglyceridemia in C57/BL6 mouse at 30 mg/kg, sc by FPLC. It counts as functional, organism-based. More on the design: dose 30 mg/kg. The note with it: C57Bl/6. Summed up:
as §1

Series [18] has as its system Plasma. Description: Induction of pre-beta HDL formation in human plasma after 2 hrs by ELISA. It counts as functional, cell-free. The gist of the method:
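Increasing peptide concentrations were incubated with normal human plasma at 37 °C for 2 h. Pre-β HDL was quantified by a commercial human pre-β HDL ELISA.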
For orientation: ELISA stands for enzyme-linked immunosorbent assay.

The target of series [19] is Phospholipid-transporting ATPase ABCA1 (Mus musculus) (UniProt P41233). Description: Induction of ABCA1-mediated [3H]cholesterol efflux in mouse J774 macrophages. The note with it: TDE = time-dependent effect. The gist of the method:
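Ex vivo serum efflux. J774 macrophages were labeled with [3H]cholesterol for 24 h, then equilibrated 18 h in 0.2% BSA, with or without cpt-cAMP. Cells were incubated 4 h at 37 °C with 2% serum from peptide-dosed apoe-/- mice (60 mg/kg sc). Fractional efflux was media [3H] over total at time zero; ABCA1-dependent efflux = cAMP-treated minus untreated.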

The test system of series [20] is Plasma. The series is described as follows: Induction of pre-beta HDL formation in mouse plasma after 2 hrs by ELISA. It counts as functional, cell-free.
The target of series [21] is Lipoprotein lipase (Bos taurus) (UniProt P11151). Description: Inhibition of Lipoprotein lipase in vitro.
Series [22] deals with Mus musculus. Description: Effect on TG content of HDL in C57/BL6 mouse at 100 mg/kg, sc after 24 hrs by FPLC. It counts as functional, organism-based. More on the design: dose 100 mg/kg. The note with it: C57Bl/6. Summed up:
as §1

The subject of series [23] is Mus musculus. Description: Effect on triglyceride level in C57/BL6 mouse at 60 mg/kg, sc. It counts as functional, organism-based. More on the design: dose 60 mg/kg. The conditions noted are these: C57Bl/6, TDE = time-dependent effect. Summed up:
as §2

Phospholipid-transporting ATPase ABCA1, sequence (P41233 whole entry): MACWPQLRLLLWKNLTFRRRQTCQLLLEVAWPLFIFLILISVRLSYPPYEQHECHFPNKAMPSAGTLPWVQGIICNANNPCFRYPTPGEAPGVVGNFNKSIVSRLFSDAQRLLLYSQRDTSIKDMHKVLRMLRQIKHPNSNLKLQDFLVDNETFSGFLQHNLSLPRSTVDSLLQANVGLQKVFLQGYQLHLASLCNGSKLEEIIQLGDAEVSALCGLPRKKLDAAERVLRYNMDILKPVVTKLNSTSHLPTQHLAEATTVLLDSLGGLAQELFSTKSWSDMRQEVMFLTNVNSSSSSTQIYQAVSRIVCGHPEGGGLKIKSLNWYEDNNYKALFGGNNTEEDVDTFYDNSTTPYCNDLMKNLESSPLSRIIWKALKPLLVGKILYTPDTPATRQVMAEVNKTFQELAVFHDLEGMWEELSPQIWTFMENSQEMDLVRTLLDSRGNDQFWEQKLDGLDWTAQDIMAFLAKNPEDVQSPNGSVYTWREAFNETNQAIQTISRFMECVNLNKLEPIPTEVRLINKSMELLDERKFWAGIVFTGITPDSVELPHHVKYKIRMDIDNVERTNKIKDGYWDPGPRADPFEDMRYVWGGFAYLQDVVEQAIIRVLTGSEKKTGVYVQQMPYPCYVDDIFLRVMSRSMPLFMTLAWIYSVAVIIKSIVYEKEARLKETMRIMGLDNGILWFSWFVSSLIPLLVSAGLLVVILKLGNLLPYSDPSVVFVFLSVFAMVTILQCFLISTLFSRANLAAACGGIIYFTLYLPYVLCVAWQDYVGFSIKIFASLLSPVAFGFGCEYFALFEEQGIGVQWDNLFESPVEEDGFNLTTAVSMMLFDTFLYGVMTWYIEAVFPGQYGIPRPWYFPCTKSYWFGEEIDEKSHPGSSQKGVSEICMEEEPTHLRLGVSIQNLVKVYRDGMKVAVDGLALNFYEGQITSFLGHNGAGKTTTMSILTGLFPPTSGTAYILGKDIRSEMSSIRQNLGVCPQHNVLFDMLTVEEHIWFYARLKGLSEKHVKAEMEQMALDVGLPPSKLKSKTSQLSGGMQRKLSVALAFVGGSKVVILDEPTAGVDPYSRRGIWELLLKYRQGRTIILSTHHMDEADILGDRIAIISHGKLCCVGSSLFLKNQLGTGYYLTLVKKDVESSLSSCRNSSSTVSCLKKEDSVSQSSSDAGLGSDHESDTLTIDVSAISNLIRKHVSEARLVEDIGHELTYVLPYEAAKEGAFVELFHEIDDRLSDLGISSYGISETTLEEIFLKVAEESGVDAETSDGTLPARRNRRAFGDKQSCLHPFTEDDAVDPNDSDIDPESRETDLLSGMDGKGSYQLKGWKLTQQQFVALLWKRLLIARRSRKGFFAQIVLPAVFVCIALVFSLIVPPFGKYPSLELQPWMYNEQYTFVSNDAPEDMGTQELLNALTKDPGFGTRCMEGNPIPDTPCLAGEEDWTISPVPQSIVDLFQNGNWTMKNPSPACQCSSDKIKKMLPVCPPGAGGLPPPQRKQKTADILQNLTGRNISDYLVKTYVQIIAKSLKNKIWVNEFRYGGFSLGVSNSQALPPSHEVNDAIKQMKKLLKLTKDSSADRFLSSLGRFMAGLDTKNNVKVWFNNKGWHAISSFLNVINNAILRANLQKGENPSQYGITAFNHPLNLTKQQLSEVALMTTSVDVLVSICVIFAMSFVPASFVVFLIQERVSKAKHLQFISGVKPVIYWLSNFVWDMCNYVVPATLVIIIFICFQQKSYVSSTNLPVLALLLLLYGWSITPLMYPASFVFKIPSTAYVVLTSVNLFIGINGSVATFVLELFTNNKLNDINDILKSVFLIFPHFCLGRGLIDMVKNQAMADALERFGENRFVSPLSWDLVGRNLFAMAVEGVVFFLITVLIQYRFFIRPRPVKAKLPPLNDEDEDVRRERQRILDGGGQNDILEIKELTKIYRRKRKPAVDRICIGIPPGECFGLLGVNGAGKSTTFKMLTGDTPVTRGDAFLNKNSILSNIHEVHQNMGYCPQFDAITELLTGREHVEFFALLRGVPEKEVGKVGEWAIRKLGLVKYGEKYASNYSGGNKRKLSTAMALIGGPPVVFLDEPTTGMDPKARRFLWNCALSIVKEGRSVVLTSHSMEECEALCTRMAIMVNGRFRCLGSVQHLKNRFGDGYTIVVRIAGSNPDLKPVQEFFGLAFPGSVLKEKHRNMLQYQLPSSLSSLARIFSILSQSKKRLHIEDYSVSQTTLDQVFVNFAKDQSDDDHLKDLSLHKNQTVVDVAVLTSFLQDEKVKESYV
Phospholipid-transporting ATPase ABCA1 (Mus musculus), sequence (P41233 whole entry): as above

For `C=CCCCCC[C@H](NC(=O)[C@H](CCC(=O)O)NC(=O)[C@H](CC(N)=O)NC(=O)[C@H](CC(C)C)NC(=O)[C@H](CCCCN)NC(=O)[C@H](CCC(=O)O)NC(=O)[C@H](CCCNC(=N)N)NC(=O)[C@H](CCCCCC=C)NC(=O)[C@H](CCC(=O)O)NC(=O)[C@H](CC(=O)O)NC(=O)[C@H](CC(C)C)NC(=O)[C@@H](NC(=O)[C@@H]1CCCN1C(C)=O)C(C)C)C(=O)N[C@@H](CC(C)C)C(=O)N[C@@H](CCC(=O)O)C(=O)N[C@@H](C)C(=O)N[C@@H](CC(C)C)C(=O)N[C@@H](CCCCN)C(=O)N[C@@H](CCC(N)=O)C(=O)N[C@@H](CCCCN)C(=O)N[C@@H](CC(C)C)C(=O)N[C@@H](CCCCN)C(N)=O` (Ac-PVLDE[Ala(5-hexenyl)]REKLNE[Ala(5-hexenyl)]LEALKQKLK-NH2), the result in the series on Mus musculus [1], in the series on Mus musculus [4], in the series listed under Mus musculus [6], in the series on Mus musculus [7], in the series with Mus musculus [8] and in the series with Mus musculus [11] was Active. The result in the series with Mus musculus [13], in the series with Mus musculus [15] and in the series with Plasma [16] was Active. Besides, the Activity result is “tde” with Mus musculus [2], “Dose-dependent effect” in the series on Plasma [18], “tde” in series [19] and “Dose-dependent effect” in the series with Plasma [20]. The outcome in the series on Mus musculus [3], with Mus musculus [5], in the series on Mus musculus [12], in the series on Mus musculus [14], with Mus musculus [17] and in the series with Mus musculus [22] was inactive. Moreover, the concentration at 3 h in series [9] was 124 µM. The EC50 in [10] was found to be 0.4 µM. The compound further displayed an IC50 in series [21] of 60 µM.
For Ac-PVLDEFREKLNEELEALKQKLK-NH2, the Activity entry with Mus musculus [23] was “tde”. Also, the outcome in the series with Plasma [18] was inactive. In [21], this compound yielded an IC50 of 477 µM.
